Source: ChEMBL document CHEMBL1143174, “Pharmacomodulation on the 3-acetylursolic acid skeleton: Design, synthesis, and biological evaluation of novel N-{3-[4-(3-aminopropyl)piperazinyl]propyl}-3-O-acetylursolamide derivatives as antimalarial agents” (Bioorg Med Chem, 2008)

Tests used:
[1] = tested on: Plasmodium falciparum; experiment: Antimalarial activity against chloroquine-resistant Plasmodium falciparum FcB1 after 24 hrs; type: functional, organism-based; details: FcB1, 24 h
In short: (§1)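 Asynchronous P. falciparum cultures in human erythrocytes (1% parasitemia, 1% final hematocrit) exposed to serially diluted compounds (DMSO stock, final DMSO ≤0.1%) for 24 h at 37 °C, then 0.5 µCi [3H]hypoxanthine per well added for a further 24 h. Growth inhibition from incorporated radioactivity versus drug-free control on the same plate; IC50 from concentration-response curve, means ± standard deviations of several independent experiments.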

[2] = tested on: Plasmodium falciparum; experiment: Antimalarial activity against chloroquine-sensitive Plasmodium falciparum Thai after 24 hrs; type: functional, organism-based; in short: as §1
[3] = tested on: MRC5; experiment: Cytotoxicity against human MRC5 cells; type: cell-based
[4] = Selectivity index, IC50 for MRC5 cells to IC50 for chloroquine-resistant Plasmodium falciparum FcB1; type: functional
In short: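 Ratio of IC50 on MRC-5 human diploid embryonic lung cells to IC50 on FcB1 parasites, the latter from the 24 h drug plus 24 h [3H]hypoxanthine incorporation assay.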

[5] = Resistance index, IC50 for chloroquine-resistant Plasmodium falciparum FcB1 to chloroquine-sensitive Plasmodium falciparum Thai; type: functional
In short: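 Ratio of IC50 values between the sensitive Thai and resistant FcB1 strains, each from the [3H]hypoxanthine incorporation assay (24 h drug exposure then 24 h label, asynchronous cultures, 1% parasitemia, 1% hematocrit).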

[6] = target: T1, Histidine-rich protein PFHRP-II (Plasmodium falciparum) (UniProt P05227); experiment: Inhibition of beta-hematin formation at 5.7 mM; type: functional
T1 sequence (whole entry): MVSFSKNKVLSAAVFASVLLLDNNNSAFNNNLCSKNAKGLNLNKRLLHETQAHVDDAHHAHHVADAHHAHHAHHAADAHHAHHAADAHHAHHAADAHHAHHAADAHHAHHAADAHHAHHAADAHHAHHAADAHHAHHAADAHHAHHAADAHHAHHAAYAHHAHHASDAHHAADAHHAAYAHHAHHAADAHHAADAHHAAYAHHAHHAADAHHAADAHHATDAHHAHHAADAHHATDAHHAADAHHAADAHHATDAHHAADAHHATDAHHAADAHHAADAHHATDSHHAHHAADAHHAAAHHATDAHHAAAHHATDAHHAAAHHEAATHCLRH

[7] = target: T1, Histidine-rich protein PFHRP-II (Plasmodium falciparum); experiment: Inhibition of beta-hematin formation at 11.4 mM; type: functional
[8] = target: T2, Histidine-rich protein PFHRP-II (Plasmodium falciparum, UniProt P05227); experiment: Inhibition of beta-hematin formation; type: functional
T2 sequence (P05227 whole entry): T1 sequence (whole entry)

[9] = target: T1, Histidine-rich protein PFHRP-II (Plasmodium falciparum); experiment: Relative chloroquine IC50 for beta-hematin formation; type: functional
[10] = target: T1, Histidine-rich protein PFHRP-II (Plasmodium falciparum); experiment: Inhibition of beta-hematin formation at 5 mM; type: functional
[11] = target: T1, Histidine-rich protein PFHRP-II (Plasmodium falciparum); experiment: Inhibition of beta-hematin formation at 10 mM; type: functional
[12] = target: T1, Histidine-rich protein PFHRP-II (Plasmodium falciparum); experiment: Inhibition of beta-hematin formation at 1 to 20 mM; type: functional
[13] = target: T1, Histidine-rich protein PFHRP-II (Plasmodium falciparum); experiment: Inhibition of beta-hematin formation at 4.2 mM; type: functional
[14] = target: T1, Histidine-rich protein PFHRP-II (Plasmodium falciparum); experiment: Inhibition of beta-hematin formation at 8.4; type: functional; details: concentration not given here

| Structure (SMILES) | IC50 [1] [µM] | IC50 [2] [nM] | IC50 [3] [nM] | Selectivity index [4] | Ratio [5] | also measured |
| --- | --- | --- | --- | --- | --- | --- |
| CCCCCCCN(CCCCCCC)CCCN1CCN(CCCNC(=O)[C@]23CC[C@@H](C)[C@H](C)[C@H]2C2=CC[C@@H]4[C@@]5(C)CC[C@H](OC(C)=O)C(C)(C)[C@@H]5CC[C@@]4(C)[C@]2(C)CC3)CC1 | 41.8 |  |  |  |  |  |
| CC(=O)O[C@H]1CC[C@]2(C)[C@H]3CC=C4[C@@H]5[C@@H](C)[C@H](C)CC[C@]5(C(=O)NCCCN5CCN(CCCN(Cc6ccc([N+](=O)[O-])cc6)Cc6ccc([N+](=O)[O-])cc6)CC5)CC[C@@]4(C)[C@]3(C)CC[C@H]2C1(C)C | 3.57 | 3050 | 18300 | 5.1 | 1.17 | inhibition [6]: 3.6%; inhibition [7]: 18.6%; IC50 [8]: > 20 mM; Ratio IC50 [9]: > 3.4 |
| CCN(CC)CCCC(C)Nc1ccnc2cc(Cl)ccc12 (stereo unspecified) |  |  |  |  |  | inhibition [10]: 36.9%; inhibition [11]: 97.4% |
| CC(=O)O[C@H]1CC[C@]2(C)[C@H]3CC=C4[C@@H]5[C@@H](C)[C@H](C)CC[C@]5(C(=O)NCCCN5CCN(CCCN(CC6CC6)CC6CC6)CC5)CC[C@@]4(C)[C@]3(C)CC[C@H]2C1(C)C | 0.49 | 950 | 2530 | 5.1 | 0.51 |  |
| CC(=O)O[C@H]1CC[C@]2(C)[C@H]3CC=C4[C@@H]5[C@@H](C)[C@H](C)CC[C@]5(C(=O)NCCCN5CCN(CCCN(Cc6ccc(Cl)cc6)Cc6ccc(Cl)cc6)CC5)CC[C@@]4(C)[C@]3(C)CC[C@H]2C1(C)C | 46 |  |  |  |  |  |
| CC(=O)O[C@H]1CC[C@]2(C)[C@H]3CC=C4[C@@H]5[C@@H](C)[C@H](C)CC[C@]5(C(=O)NCCCN5CCN(CCCNCc6ccc(O)cc6)CC5)CC[C@@]4(C)[C@]3(C)CC[C@H]2C1(C)C | 0.08 | 180 | 2100 | 27 | 0.43 |  |
| CC(=O)O[C@H]1CC[C@]2(C)[C@H]3CC=C4[C@@H]5[C@@H](C)[C@H](C)CC[C@]5(C(=O)NCCCN5CCN(CCCN(CC(C)C)CC(C)C)CC5)CC[C@@]4(C)[C@]3(C)CC[C@H]2C1(C)C | 18.8 |  |  |  |  |  |
| CC(=O)O[C@H]1CC[C@]2(C)[C@H]3CC=C4[C@@H]5[C@@H](C)[C@H](C)CC[C@]5(C(=O)O)CC[C@@]4(C)[C@]3(C)CC[C@H]2C1(C)C [O-ACETYLURSOLIC ACID] | 24.9 |  |  |  |  | inhibition [12]: 0% |
| COc1ccc(CN(CCCN2CCN(CCCNC(=O)[C@]34CC[C@@H](C)[C@H](C)[C@H]3C3=CC[C@@H]5[C@@]6(C)CC[C@H](OC(C)=O)C(C)(C)[C@@H]6CC[C@@]5(C)[C@]3(C)CC4)CC2)Cc2ccc(OC)cc2)cc1 | 6.5 |  |  |  |  |  |
| C[C@H]1[C@H](C)CC[C@]2(C(=O)NCCCN3CCN(CCCN)CC3)CC[C@]3(C)C(=CC[C@@H]4[C@@]5(C)CC[C@H](O)C(C)(C)[C@@H]5CC[C@]43C)[C@H]12 | 0.32 |  |  |  |  |  |
| CC(=O)O[C@H]1CC[C@]2(C)[C@H]3CC=C4[C@@H]5[C@@H](C)[C@H](C)CC[C@]5(C(=O)NCCCN5CCN(CCCN(Cc6ccc(O)cc6)Cc6ccc(O)cc6)CC5)CC[C@@]4(C)[C@]3(C)CC[C@H]2C1(C)C | 0.16 | 350 | 1570 | 9.7 | 0.46 | inhibition [13]: 39.6%; inhibition [14]: 82.2%; IC50 [8]: 5.25 mM; Ratio IC50 [9]: 0.89 |
| CCCN(CCC)CCCN1CCN(CCCNC(=O)[C@]23CC[C@@H](C)[C@H](C)[C@H]2C2=CC[C@@H]4[C@@]5(C)CC[C@H](OC(C)=O)C(C)(C)[C@@H]5CC[C@@]4(C)[C@]2(C)CC3)CC1 | 0.8 | 1000 | 1960 | 2.5 | 0.79 |  |
| CC(=O)O[C@H]1CC[C@]2(C)[C@H]3CC=C4[C@@H]5[C@@H](C)[C@H](C)CC[C@]5(C(=O)NCCCN5CCN(CCCN)CC5)CC[C@@]4(C)[C@]3(C)CC[C@H]2C1(C)C | 0.17 | 460 | 1610 | 9.6 | 0.37 | inhibition [10]: 12.9%; inhibition [11]: 24.6%; IC50 [8]: > 20 mM; Ratio IC50 [9]: > 3.4 |
| CC(=O)O[C@H]1CC[C@]2(C)[C@H]3CC=C4[C@@H]5[C@@H](C)[C@H](C)CC[C@]5(C(=O)NCCCN5CCN(CCCN(CC6CCCCC6)CC6CCCCC6)CC5)CC[C@@]4(C)[C@]3(C)CC[C@H]2C1(C)C | > 100 |  |  |  |  |  |
| CC(=O)O[C@H]1CC[C@]2(C)[C@H]3CC=C4[C@@H]5[C@@H](C)[C@H](C)CC[C@]5(C(=O)NCCCN5CCN(CCCN(Cc6ccc(F)cc6)Cc6ccc(F)cc6)CC5)CC[C@@]4(C)[C@]3(C)CC[C@H]2C1(C)C | 20.3 |  |  |  |  |  |
| C[C@H]1[C@H](C)CC[C@]2(C(=O)O)CC[C@]3(C)C(=CC[C@@H]4[C@@]5(C)CC[C@H](O)C(C)(C)[C@@H]5CC[C@]43C)[C@H]12 [URSOLIC ACID] | 52.9 |  |  |  |  | inhibition [10]: 17.9%; IC50 [8]: > 20 mM; Ratio IC50 [9]: > 3.4 |
| CC(=O)O[C@H]1CC[C@]2(C)[C@H]3CC=C4[C@@H]5[C@@H](C)[C@H](C)CC[C@]5(C(=O)NCCCN5CCN(CCCN(Cc6ccccc6)Cc6ccccc6)CC5)CC[C@@]4(C)[C@]3(C)CC[C@H]2C1(C)C | 21.1 |  |  |  |  |  |
| CCCCN(CCCC)CCCN1CCN(CCCNC(=O)[C@]23CC[C@@H](C)[C@H](C)[C@H]2C2=CC[C@@H]4[C@@]5(C)CC[C@H](OC(C)=O)C(C)(C)[C@@H]5CC[C@@]4(C)[C@]2(C)CC3)CC1 | 1 |  |  |  |  |  |
| CC(=O)O[C@H]1CC[C@]2(C)[C@H]3CC=C4[C@@H]5[C@@H](C)[C@H](C)CC[C@]5(C(=O)NCCCN5CCN(CCCNCc6ccc([N+](=O)[O-])cc6)CC5)CC[C@@]4(C)[C@]3(C)CC[C@H]2C1(C)C | 1.04 | 980 | 5390 | 5.2 | 1.06 |  |
| CC(=O)O[C@H]1CC[C@]2(C)[C@H]3CC=C4[C@@H]5[C@@H](C)[C@H](C)CC[C@]5(C(=O)NCCCN5CCN(CCCN(Cc6ccc(Br)cc6)Cc6ccc(Br)cc6)CC5)CC[C@@]4(C)[C@]3(C)CC[C@H]2C1(C)C | > 100 |  |  |  |  |  |
| CC(=O)O[C@H]1CC[C@]2(C)[C@H]3CC=C4[C@@H]5[C@@H](C)[C@H](C)CC[C@]5(C(=O)NCCCN5CCN(CCCN(CCCc6ccccc6)CCCc6ccccc6)CC5)CC[C@@]4(C)[C@]3(C)CC[C@H]2C1(C)C | 8.06 |  |  |  |  |  |
